Drawing on ChEMBL document CHEMBL4229344 (Eur J Med Chem, 2018), this text covers Activity and inhibition for one compound.

Assay [1] deals with Serine/threonine-protein kinase 16 (Homo sapiens) (UniProt O75716). Nature of the assay: Binding affinity to wild-type human partial length STK16 (G11 to I305 residues) expressed in bacterial expression system assessed as residual binding level at 1 uM by Kinomescan method relative to control.
Assay [2] addresses Cyclin-dependent kinase 18 (Homo sapiens) (UniProt Q07002). Nature of the assay: Binding affinity to wild-type human full length PCTK3 (M3 to F474 residues) expressed in bacterial expression system assessed as residual binding level at 1 uM by Kinomescan method relative to control. Put shortly:
(§1)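 Single-concentration KINOMEscan (DiscoverX) binding screen at 1 μM against a panel of 468 purified kinases and mutants. The read-out is binding relative to control.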

In assay [3] the target is Serine/threonine-protein kinase PAK 3 (Homo sapiens) (UniProt O75914). Nature of the assay: Binding affinity to wild-type human full length PAK3 (M1 to R544 residues) expressed in bacterial expression system assessed as residual binding level at 1 uM by Kinomescan method relative to control. The method in brief:
(§2)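 KINOMEscan competition binding against 468 purified kinases/mutants, test compound at 1 µM; residual binding relative to control.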

Assay [4] concerns the target Serine/threonine-protein kinase TNNI3K (Homo sapiens) (UniProt Q59H18). Nature of the assay: Binding affinity to wild-type human full length TNNI3K (M1 to S835 residues) expressed in bacterial expression system assessed as residual binding level at 1 uM by Kinomescan method relative to control. Put shortly: as §1
Assay [5] has as its target Serine/threonine-protein kinase N1 (Homo sapiens) (UniProt Q16512). Put plainly: Binding affinity to wild-type human partial length PKN1 (E598 to C948 residues) expressed in bacterial expression system assessed as residual binding level at 1 uM by Kinomescan method relative to control.
Assay [6] addresses Non-receptor tyrosine-protein kinase TNK1 (Homo sapiens) (UniProt Q13470). Nature of the assay: Binding affinity to wild-type human full length TNK1 (M1 to P661 residues) expressed in bacterial expression system assessed as residual binding level at 1 uM by Kinomescan method relative to control. Put shortly:
as §2

Assay [7] concerns the target Platelet-derived growth factor receptor alpha (Homo sapiens, UniProt P16234). Nature of the assay: Inhibition of PDGFRalpha autophosphorylation at Y849 residue in human EOL-1 cells up to 300 nM after 2 hrs by Western blot analysis. The assay is classed as cell-based.
For assay [8], the system named is Tyrosine-protein kinase ABL1 (Homo sapiens), P00519 [H396P]. Put plainly: Binding affinity to human non-phosphorylated ABL1 H396P mutant (S229 to K512 residues) expressed in mammalian expression system assessed as residual binding level at 1 uM by Kinomescan method relative to control. Put shortly: (§3)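 Kinome-wide single-concentration binding screen (KINOMEscan) at 1 μM against a panel of 468 purified kinases and mutants. Read-out is relative binding of each kinase compared with control. Selectivity across the panel was summarised as an S(10) score.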

The target in assay [9] is cGMP-dependent protein kinase 1 (Homo sapiens) (UniProt Q13976). Put plainly: Binding affinity to wild-type human partial length PRKG1 (L339 to F686 residues) expressed in bacterial expression system assessed as residual binding level at 1 uM by Kinomescan method relative to control.
In assay [10] the target is Serine/threonine-protein kinase 10 (Homo sapiens) (UniProt O94804). Nature of the assay: Binding affinity to wild-type human partial length LOK (E16 to V314 residues) expressed in bacterial expression system assessed as residual binding level at 1 uM by Kinomescan method relative to control. Put shortly: (§4)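 Kinome-wide competition binding screen against a panel of 468 purified kinases/mutants, with the test compound at a single concentration of 1 μM. Read-out is the relative binding activity of each kinase in the presence of compound.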

In assay [11] the target is Cyclin-dependent kinase 3 (Homo sapiens) (UniProt Q00526). Put plainly: Binding affinity to wild-type human full length CDK3 (M1 to H305 residues) expressed in bacterial expression system assessed as residual binding level at 1 uM by Kinomescan method relative to control. The method in brief: (§5)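 Single-concentration (1 μM) competition-binding screen run by KINOMEscan against a panel of 468 purified kinases and mutants. The read-out is the relative binding activity of the test compound to each kinase.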

The target in assay [12] is Serine/threonine-protein kinase BRSK1 (Homo sapiens) (UniProt Q8TDC3). Nature of the assay: Binding affinity to wild-type human partial length BRSK1 (M1 to E754 residues) expressed in bacterial expression system assessed as residual binding level at 1 uM by Kinomescan method relative to control.
The target of assay [13] is Vascular endothelial growth factor receptor 1 (Homo sapiens) (UniProt P17948). Put plainly: Binding affinity to wild-type human partial length FLT1 (R781 to F1239 residues) expressed in bacterial expression system assessed as residual binding level at 1 uM by Kinomescan method relative to control. The method in brief:
as §4

In assay [14] the test system is Leucine-rich repeat serine/threonine-protein kinase 2 (Homo sapiens), Q5S007 [G2019S]. Put plainly: Binding affinity to human partial length LRRK2 G2019S mutant (H970 to E2527 residues) expressed in mammalian expression system assessed as residual binding level at 1 uM by Kinomescan method relative to control. Put shortly:
as §3

Assay [15] concerns the target MAP kinase-interacting serine/threonine-protein kinase 2 (Homo sapiens) (UniProt Q9HBH9). Put plainly: Binding affinity to wild-type human partial length MKNK2 (G63 to S388 residues) expressed in mammalian expression system assessed as residual binding level at 1 uM by Kinomescan method relative to control.
The target of assay [16] is Ribosomal protein S6 kinase alpha-5 (Homo sapiens) (UniProt O75582). Nature of the assay: Binding affinity to wild-type human partial length C-terminal RPS6KA5 kinase domain 2 (V390 to T718 residues) expressed in bacterial expression system assessed as residual binding level at 1 uM by Kinomescan method relative to control.
For assay [17], the target named is Tyrosine-protein kinase Fgr (Homo sapiens) (UniProt P09769). Put plainly: Binding affinity to wild-type human partial length FGR (L233 to T529 residues) expressed in bacterial expression system assessed as residual binding level at 1 uM by Kinomescan method relative to control. The method in brief:
as §4

Assay [18] concerns the target MAP/microtubule affinity-regulating kinase 3 (Homo sapiens) (UniProt P27448). Nature of the assay: Binding affinity to wild-type human full length MARK3 (M1 to L729 residues) expressed in bacterial expression system assessed as residual binding level at 1 uM by Kinomescan method relative to control. The method in brief: as §2
Assay [19] concerns the target Serine/threonine-protein kinase 3 (Homo sapiens) (UniProt Q13188). Put plainly: Binding affinity to wild-type human partial length MST2 (D17 to E318 residues) expressed in bacterial expression system assessed as residual binding level at 1 uM by Kinomescan method relative to control.
For assay [20], the target named is Cyclin-dependent kinase-like 2 (Homo sapiens) (UniProt Q92772). Nature of the assay: Binding affinity to wild-type human partial length CDKL2 (M1 to D327 residues) expressed in bacterial expression system assessed as residual binding level at 1 uM by Kinomescan method relative to control.
In assay [21] the target is Rhodopsin kinase GRK7 (Homo sapiens) (UniProt Q8WTQ7). Nature of the assay: Binding affinity to wild-type human full length GRK7 (M1 to L553 residues) expressed in mammalian expression system assessed as residual binding level at 1 uM by Kinomescan method relative to control. The method in brief:
as §5

Calls of active or inactive are those of the source. No cut-off for these calls is given here.

Sequence of Serine/threonine-protein kinase PAK 3 (Homo sapiens) (O75914 whole entry, looked up, the tested form may be a part): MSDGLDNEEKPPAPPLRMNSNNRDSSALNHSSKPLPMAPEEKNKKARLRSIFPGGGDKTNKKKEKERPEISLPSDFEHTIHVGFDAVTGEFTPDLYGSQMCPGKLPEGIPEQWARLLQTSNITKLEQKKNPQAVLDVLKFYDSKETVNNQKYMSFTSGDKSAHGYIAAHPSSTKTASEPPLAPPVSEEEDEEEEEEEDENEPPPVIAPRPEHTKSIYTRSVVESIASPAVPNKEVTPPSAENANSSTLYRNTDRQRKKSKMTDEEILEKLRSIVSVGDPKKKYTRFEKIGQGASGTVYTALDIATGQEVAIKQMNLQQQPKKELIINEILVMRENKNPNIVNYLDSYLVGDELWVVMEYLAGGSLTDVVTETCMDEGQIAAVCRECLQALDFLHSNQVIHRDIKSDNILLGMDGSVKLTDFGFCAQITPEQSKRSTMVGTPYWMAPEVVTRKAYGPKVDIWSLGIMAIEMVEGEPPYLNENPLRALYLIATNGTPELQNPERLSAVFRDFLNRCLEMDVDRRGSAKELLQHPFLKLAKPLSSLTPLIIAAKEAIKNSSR
Sequence of Rhodopsin kinase GRK7 (Homo sapiens) (Q8WTQ7 whole entry, the tested form may be a part): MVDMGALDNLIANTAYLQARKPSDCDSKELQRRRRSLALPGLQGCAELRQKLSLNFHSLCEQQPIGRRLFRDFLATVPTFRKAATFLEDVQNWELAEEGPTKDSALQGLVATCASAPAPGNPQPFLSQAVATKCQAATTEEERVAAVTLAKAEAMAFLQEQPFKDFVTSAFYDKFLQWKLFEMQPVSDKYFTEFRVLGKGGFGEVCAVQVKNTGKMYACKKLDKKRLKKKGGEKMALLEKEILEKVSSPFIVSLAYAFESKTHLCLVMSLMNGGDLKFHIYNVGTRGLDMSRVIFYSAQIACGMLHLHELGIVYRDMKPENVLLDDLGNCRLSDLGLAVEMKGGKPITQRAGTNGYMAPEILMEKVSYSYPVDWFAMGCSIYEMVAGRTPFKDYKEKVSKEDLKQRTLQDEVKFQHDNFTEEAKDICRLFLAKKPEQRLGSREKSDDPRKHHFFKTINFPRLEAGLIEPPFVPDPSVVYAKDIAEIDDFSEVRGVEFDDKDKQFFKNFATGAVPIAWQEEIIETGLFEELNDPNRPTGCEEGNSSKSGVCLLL
Sequence of Cyclin-dependent kinase-like 2 (Homo sapiens) (Q92772 whole entry, the tested form may be a part): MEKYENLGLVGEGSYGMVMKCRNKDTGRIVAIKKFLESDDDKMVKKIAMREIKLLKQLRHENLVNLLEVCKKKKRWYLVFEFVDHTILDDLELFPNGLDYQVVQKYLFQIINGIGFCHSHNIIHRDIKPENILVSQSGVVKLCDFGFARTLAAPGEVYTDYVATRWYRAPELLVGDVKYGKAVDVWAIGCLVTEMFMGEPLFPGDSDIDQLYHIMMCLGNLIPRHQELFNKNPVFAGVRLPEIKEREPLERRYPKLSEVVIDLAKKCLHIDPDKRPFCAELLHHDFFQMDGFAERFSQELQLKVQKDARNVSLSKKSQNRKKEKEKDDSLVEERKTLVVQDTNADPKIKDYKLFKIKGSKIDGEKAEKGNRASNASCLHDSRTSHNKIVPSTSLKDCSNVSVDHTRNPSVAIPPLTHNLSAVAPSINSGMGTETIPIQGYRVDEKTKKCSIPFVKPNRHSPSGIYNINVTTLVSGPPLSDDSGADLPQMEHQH
Sequence of MAP/microtubule affinity-regulating kinase 3 (Homo sapiens) (P27448 whole entry, looked up, the tested form may be a part): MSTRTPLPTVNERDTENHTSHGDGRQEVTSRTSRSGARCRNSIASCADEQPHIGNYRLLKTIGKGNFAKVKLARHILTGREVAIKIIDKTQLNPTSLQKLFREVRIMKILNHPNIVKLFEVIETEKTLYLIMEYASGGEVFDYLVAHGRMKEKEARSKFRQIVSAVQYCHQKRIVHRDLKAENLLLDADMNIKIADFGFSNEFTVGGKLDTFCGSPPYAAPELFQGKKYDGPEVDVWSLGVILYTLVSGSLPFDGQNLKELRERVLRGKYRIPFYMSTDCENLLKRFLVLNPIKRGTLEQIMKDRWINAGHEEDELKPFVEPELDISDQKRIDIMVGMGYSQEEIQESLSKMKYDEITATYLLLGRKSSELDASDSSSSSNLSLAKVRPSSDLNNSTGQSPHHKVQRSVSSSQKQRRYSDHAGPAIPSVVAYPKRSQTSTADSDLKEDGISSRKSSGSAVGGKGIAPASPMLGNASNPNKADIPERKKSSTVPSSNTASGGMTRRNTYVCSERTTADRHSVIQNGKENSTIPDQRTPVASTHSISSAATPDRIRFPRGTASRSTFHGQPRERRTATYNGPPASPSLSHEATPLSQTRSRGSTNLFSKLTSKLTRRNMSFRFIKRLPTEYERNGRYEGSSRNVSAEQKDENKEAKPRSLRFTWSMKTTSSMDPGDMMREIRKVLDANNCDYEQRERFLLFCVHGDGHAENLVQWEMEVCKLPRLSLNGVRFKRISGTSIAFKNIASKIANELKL
Sequence of Serine/threonine-protein kinase 3 (Homo sapiens) (Q13188 whole entry, the tested form may be a part): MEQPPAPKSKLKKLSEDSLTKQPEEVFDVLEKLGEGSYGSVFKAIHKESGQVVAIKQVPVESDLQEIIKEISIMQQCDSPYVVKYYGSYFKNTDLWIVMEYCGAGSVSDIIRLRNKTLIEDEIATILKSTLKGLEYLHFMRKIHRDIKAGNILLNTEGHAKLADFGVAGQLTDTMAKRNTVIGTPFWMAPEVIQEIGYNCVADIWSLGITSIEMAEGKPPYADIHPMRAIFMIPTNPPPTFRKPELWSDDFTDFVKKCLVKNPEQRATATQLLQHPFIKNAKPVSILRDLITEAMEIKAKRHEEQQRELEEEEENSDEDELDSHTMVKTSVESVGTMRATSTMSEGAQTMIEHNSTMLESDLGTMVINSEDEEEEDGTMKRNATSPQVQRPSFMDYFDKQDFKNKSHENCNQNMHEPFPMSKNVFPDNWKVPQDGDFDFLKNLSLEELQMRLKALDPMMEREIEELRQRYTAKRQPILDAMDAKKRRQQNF
Sequence of Cyclin-dependent kinase 18 (Homo sapiens) (Q07002 whole entry, the tested form may be a part): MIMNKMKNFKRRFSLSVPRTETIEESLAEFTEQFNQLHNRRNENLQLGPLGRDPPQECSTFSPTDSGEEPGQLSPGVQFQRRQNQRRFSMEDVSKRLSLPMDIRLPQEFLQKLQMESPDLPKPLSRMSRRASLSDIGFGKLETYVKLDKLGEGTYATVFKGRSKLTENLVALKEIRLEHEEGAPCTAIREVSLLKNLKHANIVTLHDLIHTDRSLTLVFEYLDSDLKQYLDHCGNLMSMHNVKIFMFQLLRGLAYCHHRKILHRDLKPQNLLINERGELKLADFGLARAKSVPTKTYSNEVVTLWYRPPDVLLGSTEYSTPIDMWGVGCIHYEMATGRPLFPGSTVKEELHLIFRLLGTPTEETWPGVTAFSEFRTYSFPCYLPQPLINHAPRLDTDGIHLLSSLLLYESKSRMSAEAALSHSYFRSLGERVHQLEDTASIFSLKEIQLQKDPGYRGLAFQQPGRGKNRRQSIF
Sequence of Serine/threonine-protein kinase 10 (Homo sapiens) (O94804 whole entry, looked up, the tested form may be a part): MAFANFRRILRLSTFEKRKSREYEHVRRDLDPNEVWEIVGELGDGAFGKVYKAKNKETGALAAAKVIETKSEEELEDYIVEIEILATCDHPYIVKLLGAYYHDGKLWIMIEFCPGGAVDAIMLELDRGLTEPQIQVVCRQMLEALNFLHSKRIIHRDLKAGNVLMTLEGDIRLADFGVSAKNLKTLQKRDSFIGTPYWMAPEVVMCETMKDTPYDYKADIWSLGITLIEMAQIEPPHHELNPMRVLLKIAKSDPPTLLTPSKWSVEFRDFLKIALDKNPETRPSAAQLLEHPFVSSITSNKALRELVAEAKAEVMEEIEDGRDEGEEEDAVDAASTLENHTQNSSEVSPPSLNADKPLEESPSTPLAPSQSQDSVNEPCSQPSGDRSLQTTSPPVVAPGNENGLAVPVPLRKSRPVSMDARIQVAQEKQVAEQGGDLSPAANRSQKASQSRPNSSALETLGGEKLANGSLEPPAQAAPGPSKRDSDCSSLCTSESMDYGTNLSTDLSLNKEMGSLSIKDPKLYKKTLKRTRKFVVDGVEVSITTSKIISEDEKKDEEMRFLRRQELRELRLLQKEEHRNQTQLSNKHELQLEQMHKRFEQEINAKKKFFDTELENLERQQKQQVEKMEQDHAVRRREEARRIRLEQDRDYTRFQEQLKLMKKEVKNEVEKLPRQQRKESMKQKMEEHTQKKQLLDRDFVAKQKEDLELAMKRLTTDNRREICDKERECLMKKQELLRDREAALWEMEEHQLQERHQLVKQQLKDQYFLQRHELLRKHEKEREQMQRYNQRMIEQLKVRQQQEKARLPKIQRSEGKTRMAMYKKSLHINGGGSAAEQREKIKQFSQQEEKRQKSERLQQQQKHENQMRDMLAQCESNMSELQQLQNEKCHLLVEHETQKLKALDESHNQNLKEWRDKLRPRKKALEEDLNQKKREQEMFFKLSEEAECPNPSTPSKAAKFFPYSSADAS
Sequence of Non-receptor tyrosine-protein kinase TNK1 (Homo sapiens) (Q13470 whole entry, the tested form may be a part): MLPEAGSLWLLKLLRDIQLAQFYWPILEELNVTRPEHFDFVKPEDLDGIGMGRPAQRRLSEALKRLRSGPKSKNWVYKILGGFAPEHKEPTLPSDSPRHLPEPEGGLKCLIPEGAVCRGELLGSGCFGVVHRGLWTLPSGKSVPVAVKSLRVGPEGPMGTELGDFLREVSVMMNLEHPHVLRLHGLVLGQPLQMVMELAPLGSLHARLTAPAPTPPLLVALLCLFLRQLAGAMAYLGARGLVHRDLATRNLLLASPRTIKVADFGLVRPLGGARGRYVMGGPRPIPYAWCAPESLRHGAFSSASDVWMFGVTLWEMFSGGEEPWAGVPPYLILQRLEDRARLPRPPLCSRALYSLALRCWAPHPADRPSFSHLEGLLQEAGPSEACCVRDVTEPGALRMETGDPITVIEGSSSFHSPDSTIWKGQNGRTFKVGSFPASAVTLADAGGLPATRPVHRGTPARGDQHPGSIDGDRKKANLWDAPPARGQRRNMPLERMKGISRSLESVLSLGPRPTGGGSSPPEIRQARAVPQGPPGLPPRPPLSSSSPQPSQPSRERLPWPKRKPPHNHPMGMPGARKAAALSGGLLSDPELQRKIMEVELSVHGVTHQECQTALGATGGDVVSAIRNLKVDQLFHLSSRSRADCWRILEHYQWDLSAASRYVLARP

For `Cc1ccc(NC(=O)c2ccc(CN(CCN(C)C)C(=O)c3cccnc3)cc2)cc1Nc1nccc(-c2cccnc2)n1`, the Activity worked out at 88% in assay [1]; 95% in [2]; 40% in [3]; 100% in assay [4]; 100% in assay [5]; 87% in [6]. Besides, the Activity in [8] came out at 69%; in assay [9], 85%; in [10] it was 28%; in assay [11], 85%; in assay [12], 93%; in assay [13] it was 75%. Further, the Activity in [14] worked out at 59%; in assay [15] it was 100%; in [16] it was 89%; in assay [17] it was 91%; in assay [18], 80%; in assay [19] it was 100%. For the same compound, the values for the Activity in [20] and in [21] were 95% and 100%, respectively. In addition, the inhibition entry in [7] is “Active”.
